Measurements from ChEMBL document CHEMBL5058577, “EUbOPEN Chemogenomics Library 2 (Multiplex)” (2022).

System: U2OS
Test: Multiplex assay against U2OS
Assay type: toxicity, cell-based
Details: human
Method in brief: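 Cells were classed with CellPathfinder machine-learning gating, first as Hoechst high-intensity objects or normal cells, then (normal cells) as healthy, pyknosed or fragmented nuclei, and finally (pyknosed cells) as mitotic or apoptotic. Staining of live cells at seeding used Hoechst33342, BioTracker Green Microtubule Cytoskeleton Dye, MitoTracker Red and Annexin V Alexa Fluor 680, with imaging on a CQ1 microscope at 37°C and 5% CO2 after compound addition. Tubulin, mitochondrial-mass and membrane-permeability phenotypes are per cents of healthy-nucleus cells.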

[1] = 12 h, 1 µM, compound concentration 1 uM, replicate 1
[2] = 12 h, 1 µM, compound concentration 1 uM, replicate 2
[3] = 12 h, 10 µM, compound concentration 10 uM, replicate 1
[4] = 12 h, 10 µM, compound concentration 10 uM, replicate 2
[5] = 24 h, 1 µM, compound concentration 1 uM, replicate 1
[6] = 24 h, 1 µM, compound concentration 1 uM, replicate 2
[7] = 24 h, 10 µM, compound concentration 10 uM, replicate 1
[8] = 24 h, 10 µM, compound concentration 10 uM, replicate 2
[9] = 48 h, 1 µM, compound concentration 1 uM, replicate 1
[10] = 48 h, 1 µM, compound concentration 1 uM, replicate 2
[11] = 48 h, 10 µM, compound concentration 10 uM, replicate 1
[12] = 48 h, 10 µM, compound concentration 10 uM, replicate 2

CC(=O)NCCc1c(Cc2ccccc2)[nH]c2ccccc12 [LUZINDOLE]
Population Apoptotic (%) [1]: 72%
Population Fragmented Nuclei (%) [1]: 25%
Population Healthy Nuclei (%) [1]: 65%
Population Hoechst High Intensity Objects (%) [1]: 3%
Population Membrane Permeable-Phenotype (%) [1]: 3%
Population Mitochondria Different-Phenotype (%) [1]: 4%
Population Mitotic Cells (%) [1]: 27%
Population Normal (%) [1]: 96%
Population Pyknosed Nuclei (%) [1]: 9%
Population Tubulin-Different-Phenotype (%) [1]: 1%
Total Cell Count [1]: 233
Population Apoptotic (%) [2]: 100%
Population Fragmented Nuclei (%) [2]: 19%
Population Healthy Nuclei (%) [2]: 77%
Population Hoechst High Intensity Objects (%) [2]: 2%
Population Membrane Permeable-Phenotype (%) [2]: 6%
Population Mitochondria Different-Phenotype (%) [2]: 2%
Population Mitotic Cells (%) [2]: 0%
Population Normal (%) [2]: 97%
Population Pyknosed Nuclei (%) [2]: 3%
Population Tubulin-Different-Phenotype (%) [2]: 2%
Total Cell Count [2]: 134
Population Apoptotic (%) [3]: 81%
Population Fragmented Nuclei (%) [3]: 26%
Population Healthy Nuclei (%) [3]: 65%
Population Hoechst High Intensity Objects (%) [3]: 2%
Population Membrane Permeable-Phenotype (%) [3]: 8%
Population Mitochondria Different-Phenotype (%) [3]: 3%
Population Mitotic Cells (%) [3]: 18%
Population Normal (%) [3]: 97%
Population Pyknosed Nuclei (%) [3]: 7%
Population Tubulin-Different-Phenotype (%) [3]: 4%
Total Cell Count [3]: 291
Population Apoptotic (%) [4]: 76%
Population Fragmented Nuclei (%) [4]: 13%
Population Healthy Nuclei (%) [4]: 78%
Population Hoechst High Intensity Objects (%) [4]: 1%
Population Membrane Permeable-Phenotype (%) [4]: 5%
Population Mitochondria Different-Phenotype (%) [4]: 2%
Population Mitotic Cells (%) [4]: 23%
Population Normal (%) [4]: 98%
Population Tubulin-Different-Phenotype (%) [4]: 3%
Total Cell Count [4]: 179
Population Apoptotic (%) [5]: 90%
Population Fragmented Nuclei (%) [5]: 19%
Population Healthy Nuclei (%) [5]: 68%
Population Hoechst High Intensity Objects (%) [5]: 4%
Population Membrane Permeable-Phenotype (%) [5]: 2%
Population Mitochondria Different-Phenotype (%) [5]: 3%
Population Mitotic Cells (%) [5]: 10%
Population Normal (%) [5]: 95%
Population Pyknosed Nuclei (%) [5]: 12%
Population Tubulin-Different-Phenotype (%) [5]: 3%
Total Cell Count [5]: 260
Population Apoptotic (%) [6]: 88%
Population Fragmented Nuclei (%) [6]: 18%
Population Healthy Nuclei (%) [6]: 70%
Population Hoechst High Intensity Objects (%) [6]: 0%
Population Membrane Permeable-Phenotype (%) [6]: 5%
Population Mitochondria Different-Phenotype (%) [6]: 1%
Population Mitotic Cells (%) [6]: 11%
Population Normal (%) [6]: 99%
Population Pyknosed Nuclei (%) [6]: 10%
Population Tubulin-Different-Phenotype (%) [6]: 4%
Total Cell Count [6]: 156
Population Apoptotic (%) [7]: 88%
Population Fragmented Nuclei (%) [7]: 25%
Population Healthy Nuclei (%) [7]: 66%
Population Hoechst High Intensity Objects (%) [7]: 2%
Population Membrane Permeable-Phenotype (%) [7]: 6%
Population Mitochondria Different-Phenotype (%) [7]: 3%
Population Mitotic Cells (%) [7]: 12%
Population Normal (%) [7]: 97%
Population Pyknosed Nuclei (%) [7]: 7%
Population Tubulin-Different-Phenotype (%) [7]: 4%
Total Cell Count [7]: 342
Population Apoptotic (%) [8]: 85%
Population Fragmented Nuclei (%) [8]: 11%
Population Healthy Nuclei (%) [8]: 80%
Population Hoechst High Intensity Objects (%) [8]: 0%
Population Mitochondria Different-Phenotype (%) [8]: 1%
Population Mitotic Cells (%) [8]: 15%
Population Normal (%) [8]: 99%
Population Pyknosed Nuclei (%) [8]: 8%
Population Tubulin-Different-Phenotype (%) [8]: 3%
Total Cell Count [8]: 236
Population Apoptotic (%) [9]: 91%
Population Fragmented Nuclei (%) [9]: 16%
Population Healthy Nuclei (%) [9]: 74%
Population Hoechst High Intensity Objects (%) [9]: 2%
Population Membrane Permeable-Phenotype (%) [9]: 3%
Population Mitochondria Different-Phenotype (%) [9]: 2%
Population Mitotic Cells (%) [9]: 8%
Population Normal (%) [9]: 97%
Population Pyknosed Nuclei (%) [9]: 9%
Population Tubulin-Different-Phenotype (%) [9]: 2%
Total Cell Count [9]: 395
Population Apoptotic (%) [10]: 80%
Population Fragmented Nuclei (%) [10]: 11%
Population Healthy Nuclei (%) [10]: 77%
Population Hoechst High Intensity Objects (%) [10]: 1%
Population Membrane Permeable-Phenotype (%) [10]: 8%
Population Mitochondria Different-Phenotype (%) [10]: 1%
Population Mitotic Cells (%) [10]: 20%
Population Normal (%) [10]: 98%
Population Pyknosed Nuclei (%) [10]: 11%
Population Tubulin-Different-Phenotype (%) [10]: 4%
Total Cell Count [10]: 217
Population Apoptotic (%) [11]: 89%
Population Fragmented Nuclei (%) [11]: 21%
Population Healthy Nuclei (%) [11]: 69%
Population Hoechst High Intensity Objects (%) [11]: 2%
Population Membrane Permeable-Phenotype (%) [11]: 6%
Population Mitochondria Different-Phenotype (%) [11]: 3%
Population Mitotic Cells (%) [11]: 10%
Population Normal (%) [11]: 97%
Population Pyknosed Nuclei (%) [11]: 8%
Population Tubulin-Different-Phenotype (%) [11]: 3%
Total Cell Count [11]: 446
Population Apoptotic (%) [12]: 100%
Population Fragmented Nuclei (%) [12]: 11%
Population Healthy Nuclei (%) [12]: 82%
Population Hoechst High Intensity Objects (%) [12]: 1%
Population Membrane Permeable-Phenotype (%) [12]: 5%
Population Mitochondria Different-Phenotype (%) [12]: 2%
Population Mitotic Cells (%) [12]: 0%
Population Normal (%) [12]: 98%
Population Pyknosed Nuclei (%) [12]: 5%
Total Cell Count [12]: 354
